From ChEMBL document CHEMBL1145477, “Activity of T-1106 in a hamster model of yellow Fever virus infection” (Antimicrob Agents Chemother, 2007)
Active and inactive are the calls of the source. No cut-off for these calls is given here.

Legend:
Yellow fever virus [1] = assay: Antiviral activity against YFV Jimenez infected in Syrian golden hamster assessed as mean day to death after 21 days post-infection at 32 mg/kg, ip bid for 7 days; type: functional; conditions: route intraperitoneal
Yellow fever virus [2] = assay: Antiviral activity against YFV Jimenez infected in Syrian golden hamster liver assessed as alanine aminotransferase at 100 mg/kg/day, ip bid for 8 days administered after 5 day post-infection; type: functional; conditions: route intraperitoneal
Procedure, shortened: (§1)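 YFV (Jimenez)-infected female hamsters were treated b.i.d. i.p. or p.o. Serum was drawn by ocular sinus at 6 dpi. ALT was read with a colorimetric kit adapted to microplates: substrate plus serum for 30 min at 37°C, then colour reagent and developer, absorbance at 505 nm. Values are IU/liter against saline controls.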

Yellow fever virus [3] = assay: Antiviral activity against YFV Jimenez infected in Syrian golden hamster liver assessed as weight change at 100 mg/kg/day, ip bid for 8 days administered after 4 day post-infection; type: functional; conditions: route intraperitoneal
Yellow fever virus [4] = assay: Antiviral activity against YFV Jimenez infected in Syrian golden hamster liver assessed as mean day to death at 100 mg/kg/day, ip bid for 8 days administered after 5 day post-infection; type: functional; conditions: route intraperitoneal
Yellow fever virus [5] = assay: Antiviral activity against YFV Jimenez infected in Syrian golden hamster assessed as serum alanine aminotransferase at 32 mg/kg, po bid for 7 days; type: functional; procedure, shortened: as §1
Yellow fever virus [6] = assay: Antiviral activity against YFV infected in african green monkey Vero cells assessed as reduction in cytopathic effect after 6 days; type: functional, organism-based; conditions: 144 h
Procedure, shortened: (§2)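 Jimenez hamster-adapted YFV at 10 CCID50/well on Vero or CV-1 monolayers; seven drug concentrations added 5–10 min before virus; 37°C for 6 days. CPE scored microscopically, then neutral red uptake (0.34% dye, 2 h, eluted and quantified). EC50 derived; CC50 from uninfected drug-treated cells; SI = CC50/EC50.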

Yellow fever virus [7] = assay: Antiviral activity against YFV Jimenez infected in Syrian golden hamster assessed as weight change at 32 mg/kg, po bid for 7 days; type: functional
[8] = Selectivity index, ratio of CC50 for african green monkey CV1 cells to EC50 for YFV infected in CV1 cells; type: functional, CV-1; procedure, shortened: as §2
[9] = Toxicity in MDBK cells; type: cell-based, Bos taurus; conditions: cattle
Yellow fever virus [10] = assay: Antiviral activity against YFV Jimenez infected in Syrian golden hamster liver assessed as mean day to death at 100 mg/kg/day, ip bid for 8 days administered after 1 day post-infection; type: functional; conditions: route intraperitoneal
Yellow fever virus [11] = assay: Antiviral activity against YFV infected in african green monkey CV1 cells assessed as reduction in cytopathic effect after 6 days; type: functional, organism-based; conditions: CV-1, 144 h; procedure, shortened: as §2
Syrian golden hamster [12] = assay: Toxicity in YFV infected Syrian golden hamster assessed as survival of animals at 32 mg/kg/day, ip bid for 7 days; type: organism-based, Mesocricetus auratus; parameters: route intraperitoneal; conditions: in vivo, 168 h
Procedure, shortened: (§3)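 Female Syrian golden hamsters (~100 g), toxicity-control groups of three, sham-infected. Drug suspended in saline or 0.4% carboxymethyl cellulose, given i.p. b.i.d. 12 h apart from −4 h through 7 days. Mortality checked daily; weight taken at 0, 3 and 6 dpi, with change taken as 3-to-6 dpi difference.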

Yellow fever virus [13] = assay: Antiviral activity against YFV Jimenez infected in Syrian golden hamster liver treated 4 hrs before viral challenge assessed as survival at 100 mg/kg/day, ip bid for 8 days; type: functional, organism-based
Yellow fever virus [14] = assay: Antiviral activity against YFV Jimenez infected in Syrian golden hamster assessed as survival of animal at 32 mg/kg, ip bid for 7 days; type: functional, organism-based; parameters: dose 32 mg/kg
Yellow fever virus [15] = assay: Antiviral activity against YFV Jimenez infected in Syrian golden hamster liver treated 4 hrs before viral challenge assessed as weight change at 100 mg/kg/day, ip bid for 8 days; type: functional; conditions: route intraperitoneal
Yellow fever virus [16] = assay: Antiviral activity against YFV Jimenez infected in Syrian golden hamster liver assessed as weight change at 100 mg/kg/day, ip bid for 8 days administered after 1 day post-infection; type: functional; conditions: route intraperitoneal
Yellow fever virus [17] = assay: Antiviral activity against YFV Jimenez infected in Syrian golden hamster assessed as survival of animal at 32 mg/kg, po for 7 days; type: functional, organism-based; parameters: dose 32 mg/kg
Yellow fever virus [18] = assay: Antiviral activity against YFV Jimenez infected in Syrian golden hamster assessed as serum alanine aminotransferase at 10 mg/kg, ip bid for 7 days; type: functional; conditions: route intraperitoneal; procedure, shortened: as §1
Yellow fever virus [19] = assay: Antiviral activity against YFV Jimenez infected in Syrian golden hamster liver assessed as survival at 100 mg/kg/day, ip bid for 8 days administered after 2 days post-infection; type: functional, organism-based
Yellow fever virus [20] = assay: Antiviral activity against YFV Jimenez infected in Syrian golden hamster liver assessed as alanine aminotransferase at 100 mg/kg/day, ip bid for 8 days administered after 4 day post-infection; type: functional; conditions: route intraperitoneal; procedure, shortened: as §1
Yellow fever virus [21] = assay: Antiviral activity against YFV Jimenez infected in Syrian golden hamster assessed as survival of animal at 10 mg/kg, ip bid for 7 days; type: functional; conditions: route intraperitoneal
Yellow fever virus [22] = assay: Antiviral activity against YFV Jimenez infected in Syrian golden hamster liver treated 4 hrs before viral challenge assessed as mean day to death at 100 mg/kg/day, ip bid for 8 days; type: functional; conditions: route intraperitoneal
Yellow fever virus [23] = assay: Antiviral activity against YFV Jimenez infected in Syrian golden hamster assessed as weight change at 100 mg/kg, po bid for 7 days; type: functional
Yellow fever virus [24] = assay: Antiviral activity against YFV Jimenez infected in Syrian golden hamster liver treated 4 hrs before viral challenge assessed as serum alanine aminotransferase at 100 mg/kg/day, ip bid for 8 days; type: functional; conditions: route intraperitoneal; procedure, shortened: as §1
Syrian golden hamster [25] = assay: Toxicity in YFV infected Syrian golden hamster assessed as assessed as weight change at 100 mg/kg/day, ip bid for 7 days; type: organism-based, Mesocricetus auratus; parameters: route intraperitoneal; conditions: in vivo, 168 h; procedure, shortened: as §3
Yellow fever virus [26] = assay: Antiviral activity against YFV Jimenez infected in Syrian golden hamster assessed as weight change at 32 mg/kg, ip bid for 7 days; type: functional; conditions: route intraperitoneal
Syrian golden hamster [27] = assay: Toxicity in YFV infected Syrian golden hamster assessed as survival of animals at 100 mg/kg/day, ip bid for 7 days; type: organism-based, Mesocricetus auratus; parameters: route intraperitoneal; conditions: in vivo, 168 h; procedure, shortened: as §3

NC(=O)c1nccn([C@@H]2O[C@H](CO)[C@@H](O)[C@H]2O)c1=O
Activity (Yellow fever virus [1]): >21 days
Activity (Yellow fever virus [2]): 205 IU/L
Activity (Yellow fever virus [3]): -4.7 g
Activity (Yellow fever virus [4]): 7.4 days
Activity (Yellow fever virus [5]): 61 IU/L
EC50 (Yellow fever virus [6]): > 100 µg/mL
Activity (Yellow fever virus [7]): 4.4 g
Ratio CC50/EC50 [8]: 1
CC50 [9]: 2900 µM
Activity (Yellow fever virus [10]): >21 days
EC50 (Yellow fever virus [11]): > 100 µg/mL
Activity (Syrian golden hamster [12]): Non-toxic
Activity (Yellow fever virus [13]): Active
Activity (Yellow fever virus [14]): Active
Activity (Yellow fever virus [15]): 6 g
Activity (Yellow fever virus [16]): 6.1 g
Activity (Yellow fever virus [17]): Active
Activity (Yellow fever virus [18]): 174 IU/L
Activity (Yellow fever virus [19]): Active
Activity (Yellow fever virus [20]): 108 IU/L
Activity (Yellow fever virus [21]): 80%
Activity (Yellow fever virus [22]): >21 days
Activity (Yellow fever virus [23]): 6.3 g
Activity (Yellow fever virus [24]): 58 IU/L
Activity (Syrian golden hamster [25]): 5.3 g
Activity (Yellow fever virus [26]): 5.2 g
Activity (Syrian golden hamster [27]): Non-toxic
